Experimental data taken from ChEMBL document CHEMBL1914423, “New imidazo[2,1-b]thiazole derivatives: synthesis, in vitro anticancer evaluation, and in silico studies” (Eur J Med Chem, 2011).

Tests used:
Type in all cases: functional
CCRF-CEM = assay: Anticancer activity against human CCRF-CEM cells assessed as cell growth at 10^-5 M after 48 hrs by SRB assay; details: read-out: Activity
Method in brief: (§1)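 NCI-60 single-dose screen at one concentration. Cells grown in RPMI 1640 with 5% FBS and 2 mM L-glutamine, plated at 5000–40,000 cells/well, and pre-incubated 24 h at 37 °C in 5% CO2 before DMSO-dissolved drug was added. Cells fixed with TCA, SRB-stained, absorbance read at 515 nm. Percent growth calculated against time-zero and untreated control plates.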

K562 = assay: Anticancer activity against human K562 cells assessed as cell growth at 10^-5 M after 48 hrs by SRB assay; details: K562, 48 h, read-out: Activity; method in brief: as §1
MOLT-4 = assay: Anticancer activity against human MOLT4 cells assessed as cell growth at 10^-5 M after 48 hrs by SRB assay; details: MOLT-4, 48 h, read-out: Activity
RPMI-8226 = assay: Anticancer activity against human RPMI8226 cells assessed as cell growth at 10^-5 M after 48 hrs by SRB assay; details: RPMI-8226, 48 h, read-out: Activity
HOP-92 = assay: Anticancer activity against human HOP92 cells assessed as cell growth at 10^-5 M after 48 hrs by SRB assay; details: HOP-92, 48 h, read-out: Activity; method in brief: as §1
NCI-H226 = assay: Anticancer activity against human NCI-H226 cells assessed as cell growth at 10^-5 M after 48 hrs by SRB assay; details: NCI-H226, 48 h, read-out: Activity
NCI-H23 = assay: Anticancer activity against human NCI-H23 cells assessed as cell growth at 10^-5 M after 48 hrs by SRB assay; details: NCI-H23, 48 h, read-out: Activity
NCI-H322M = assay: Anticancer activity against human NCI-H322M cells assessed as cell growth at 10^-5 M after 48 hrs by SRB assay; details: read-out: Activity
NCI-H460 = assay: Anticancer activity against human NCI-H460 cells assessed as cell growth at 10^-5 M after 48 hrs by SRB assay; details: NCI-H460, 48 h, read-out: Activity
NCI-H522 = assay: Anticancer activity against human NCI-H522 cells assessed as cell growth at 10^-5 M after 48 hrs by SRB assay; details: NCI-H522, 48 h, read-out: Activity
HCT-116 = assay: Anticancer activity against human HCT116 cells assessed as cell growth at 10^-5 M after 48 hrs by SRB assay; details: HCT-116, 48 h, read-out: Activity; method in brief: as §1
HCT-15 = assay: Anticancer activity against human HCT15 cells assessed as cell growth at 10^-5 M after 48 hrs by SRB assay; details: HCT-15, 48 h, read-out: Activity; method in brief: as §1
KM12 = assay: Anticancer activity against human KM12 cells assessed as cell growth at 10^-5 M after 48 hrs by SRB assay; details: KM12, 48 h, read-out: Activity; method in brief: as §1
SF-295 = assay: Anticancer activity against human SF295 cells assessed as cell growth at 10^-5 M after 48 hrs by SRB assay; details: SF-295, 48 h, read-out: Activity
U-251 = assay: Anticancer activity against human U251 cells assessed as cell growth at 10^-5 M after 48 hrs by SRB assay; details: U-251, 48 h, read-out: Activity
Method in brief: (§2)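 NCI-60 single-dose screen: cells in RPMI 1640 with 5% FBS and 2 mM L-glutamine, plated at 5000–40,000 cells/well by doubling time, and preincubated 24 h at 37 °C. Compound given at one concentration from DMSO stock. Cells TCA-fixed and SRB-stained, absorbance at 515 nm. Percent growth relative to time-zero and untreated controls; inhibition % = 100 − growth %.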

Malme-3M = assay: Anticancer activity against human MALME-3M cells assessed as cell growth at 10^-5 M after 48 hrs by SRB assay; details: read-out: Activity; method in brief: as §1
M14 = assay: Anticancer activity against human M14 cells assessed as cell growth at 10^-5 M after 48 hrs by SRB assay; details: M14, 48 h, read-out: Activity; method in brief: as §1
SK-MEL-28 = assay: Anticancer activity against human SK-MEL-28 cells assessed as cell growth at 10^-5 M after 48 hrs by SRB assay; details: SK-MEL-28, 48 h, read-out: Activity
SK-MEL-5 = assay: Anticancer activity against human SK-MEL-5 cells assessed as cell growth at 10^-5 M after 48 hrs by SRB assay; details: SK-MEL-5, 48 h, read-out: Activity
IGROV-1 = assay: Anticancer activity against human IGROV1 cells assessed as cell growth at 10^-5 M after 48 hrs by SRB assay; details: IGROV-1, 48 h, read-out: Activity; method in brief: as §1
OVCAR-3 = assay: Anticancer activity against human OVCAR3 cells assessed as cell growth at 10^-5 M after 48 hrs by SRB assay; details: OVCAR-3, 48 h, read-out: Activity
OVCAR-8 = assay: Anticancer activity against human OVCAR8 cells assessed as cell growth at 10^-5 M after 48 hrs by SRB assay; details: OVCAR-8, 48 h, read-out: Activity
SK-OV-3 = assay: Anticancer activity against human SKOV3 cells assessed as cell growth at 10^-5 M after 48 hrs by SRB assay; details: SK-OV-3, 48 h, read-out: Activity
786-0 = assay: Anticancer activity against human 786-0 cells assessed as cell growth at 10^-5 M after 48 hrs by SRB assay; details: 786-0, 48 h, read-out: Activity; method in brief: as §1
ACHN = assay: Anticancer activity against human ACHN cells assessed as cell growth at 10^-5 M after 48 hrs by SRB assay; details: read-out: Activity; method in brief: as §1
SN12C = assay: Anticancer activity against human SN12C cells assessed as cell growth at 10^-5 M after 48 hrs by SRB assay; details: read-out: Activity
UO-31 = assay: Anticancer activity against human UO31 cells assessed as cell growth at 10^-5 M after 48 hrs by SRB assay; details: UO-31, 48 h, read-out: Activity; method in brief: as §2
PC-3 = assay: Anticancer activity against human PC3 cells assessed as cell growth at 10^-5 M after 48 hrs by SRB assay; details: PC-3, 48 h, read-out: Activity
MCF7 = assay: Anticancer activity against human MCF7 cells assessed as cell growth at 10^-5 M after 48 hrs by SRB assay; details: MCF7, 48 h, read-out: Activity; method in brief: as §1
MDA-MB-231 = assay: Anticancer activity against human MDA-MB-231 cells assessed as cell growth at 10^-5 M after 48 hrs by SRB assay; details: MDA-MB-231, 48 h, read-out: Activity; method in brief: as §1
T47D = assay: Anticancer activity against human T47D cells assessed as cell growth at 10^-5 M after 48 hrs by SRB assay; details: read-out: Activity; method in brief: as §2
MDA-MB-468 = assay: Anticancer activity against human MDA-MB-468 cells assessed as cell growth at 10^-5 M after 48 hrs by SRB assay; details: MDA-MB-468, 48 h, read-out: Activity

Row | SMILES | growth at 10 µM (CCRF-CEM) [%] | growth at 10 µM (K562) [%] | growth at 10 µM (MOLT-4) [%] | growth at 10 µM (RPMI-8226) [%] | growth at 10 µM (HOP-92) [%] | growth at 10 µM (NCI-H226) [%] | growth at 10 µM (NCI-H23) [%] | growth at 10 µM (NCI-H322M) [%] | growth at 10 µM (NCI-H460) [%] | growth at 10 µM (NCI-H522) [%] | growth at 10 µM (HCT-116) [%] | growth at 10 µM (HCT-15) [%] | growth at 10 µM (KM12) [%] | growth at 10 µM (SF-295) [%] | growth at 10 µM (U-251) [%] | growth at 10 µM (Malme-3M) [%] | growth at 10 µM (M14) [%] | growth at 10 µM (SK-MEL-28) [%] | growth at 10 µM (SK-MEL-5) [%] | growth at 10 µM (IGROV-1) [%] | further results
1 | COc1cccc(-c2nc3sccn3c2-c2ccnc(NCCNC(=O)Nc3cccc(C(F)(F)F)c3)n2)c1 | 27 | 39.9 | 36.7 | 20.4 | 92.4 | 94.9 | 83.8 | 81.3 | 45.1 | 47.7 | 44.6 | 45.9 | 33.5 | 37.7 | 58.1 | 85.1 | 39.2 | 78.4 | 51.5 | 50.9 | growth at 10 µM (OVCAR-3): 66.3%; growth at 10 µM (OVCAR-8): 21.3%; growth at 10 µM (SK-OV-3): 78.6%; growth at 10 µM (786-0): 65.6%; growth at 10 µM (ACHN): 46.2%; growth at 10 µM (SN12C): 68.8%; growth at 10 µM (UO-31): 39.7%; growth at 10 µM (PC-3): 32.9%; growth at 10 µM (MCF7): 54.8%; growth at 10 µM (MDA-MB-231): 43.6%; growth at 10 µM (T47D): 42.9%; growth at 10 µM (MDA-MB-468): 39.6%
2 | O=C(NCCNc1nccc(-c2c(-c3cccc(O)c3)nc3sccn23)n1)c1ccc(N2CCOCC2)c(C(F)(F)F)c1 | 56.9 | 63 | 57 | 58.8 | 38.9 | 69.5 | 85.4 | 102 | 66.9 | 74.4 | 60.2 | 80 | 77.5 | 67.5 | 82 | -4.27 | 19.1 | 42.8 | 40 | 54.3 | growth at 10 µM (OVCAR-3): 89.1%; growth at 10 µM (OVCAR-8): 72.8%; growth at 10 µM (SK-OV-3): 66.4%; growth at 10 µM (786-0): 60.1%; growth at 10 µM (ACHN): 60.8%; growth at 10 µM (SN12C): 76%; growth at 10 µM (UO-31): 61.3%; growth at 10 µM (PC-3): 56.6%; growth at 10 µM (MCF7): 58.7%; growth at 10 µM (MDA-MB-231): 64.9%; growth at 10 µM (T47D): 60.1%; growth at 10 µM (MDA-MB-468): 50.2%
3 | COc1cccc(-c2nc3sccn3c2-c2ccnc(NCCNC(=O)Nc3ccccc3)n2)c1 | 44.4 | 99.4 | 74.9 | 55.5 | 70.9 | 109 | 111 | 108 | 115 | 82.7 | 52.9 | 87.8 | 92 | 110 | 108 | 112 | 99.1 | 108 | 81.9 | 97.9 | growth at 10 µM (OVCAR-3): 109%; growth at 10 µM (OVCAR-8): 74.7%; growth at 10 µM (SK-OV-3): 99%; growth at 10 µM (786-0): 96.8%; growth at 10 µM (ACHN): 95.5%; growth at 10 µM (SN12C): 65.6%; growth at 10 µM (UO-31): 76.1%; growth at 10 µM (PC-3): 84.2%; growth at 10 µM (MCF7): 96.2%; growth at 10 µM (MDA-MB-231): 103%; growth at 10 µM (T47D): 82.5%; growth at 10 µM (MDA-MB-468): 101%
4 | O=C(NCCNc1nccc(-c2c(-c3cccc(O)c3)nc3sccn23)n1)c1cc(N2CCOCC2)cc(C(F)(F)F)c1 | 52.9 | 70.7 | 68.5 | 67 | 87.7 | 106 | 106 | 107 | 96.2 | 78.6 | 78.8 | 92 | 97.3 | 84.4 | 105 | 3.04 | 22.4 | 44.5 | 58.4 | 80.4 | growth at 10 µM (OVCAR-3): 107%; growth at 10 µM (OVCAR-8): 78.1%; growth at 10 µM (SK-OV-3): 94%; growth at 10 µM (786-0): 86.6%; growth at 10 µM (ACHN): 79.4%; growth at 10 µM (SN12C): 89.8%; growth at 10 µM (UO-31): 87.5%; growth at 10 µM (PC-3): 78.2%; growth at 10 µM (MCF7): 85.4%; growth at 10 µM (MDA-MB-231): 74.2%; growth at 10 µM (T47D): 77.7%; growth at 10 µM (MDA-MB-468): 94.8%
